Consider 23 compounds from ChEMBL document CHEMBL1124191, “Design of rat renin inhibitory peptides” (J Med Chem, 1988).

Molecules are shown by their SMILES. *1 amine or outer side, *2 acyl side, *3 side chain or, on linkers, in order; H or OH if unused. Where a SMILES comes first, the peptide text is derived from it. [ ]: non-standard residue; d: D form. Ahppa(3S,4S) = O=C(C[C@H](O)[C@H](Cc1ccccc1)N[*:1])[*:2]; 1Nal = N[C@@H](Cc1cccc2ccccc12)C(=O)O; Sta = CC(C)C[C@H](N)[C@@H](O)CC(=O)O; Cha = N[C@@H](CC1CCCCC1)C(=O)O; Chg = N[C@H](C(=O)O)C1CCCCC1; Tle = CC(C)(C)[C@H](N)C(=O)O

In the experiment the target is T1, Renin (Rattus norvegicus, UniProt P08424).
T1 sequence (P08424 whole entry): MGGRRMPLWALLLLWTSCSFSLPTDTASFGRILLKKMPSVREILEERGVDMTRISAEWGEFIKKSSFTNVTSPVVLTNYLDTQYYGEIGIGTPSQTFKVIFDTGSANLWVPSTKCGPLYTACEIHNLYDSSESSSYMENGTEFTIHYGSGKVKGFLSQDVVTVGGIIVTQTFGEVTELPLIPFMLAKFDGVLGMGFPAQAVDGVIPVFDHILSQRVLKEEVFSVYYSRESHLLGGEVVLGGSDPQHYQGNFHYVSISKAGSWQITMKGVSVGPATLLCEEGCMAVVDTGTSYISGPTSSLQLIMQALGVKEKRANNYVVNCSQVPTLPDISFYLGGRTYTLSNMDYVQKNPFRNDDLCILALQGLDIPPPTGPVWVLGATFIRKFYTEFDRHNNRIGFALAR
The experiment is described as follows: Inhibitory activity against rat plasma renin in vitro. Type of experiment: cell-free. In a few lines: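 Pooled EDTA rat plasma with added PMSF 5 mM, 8-hydroxyquinoline 3 mM and extra EDTA 5 mM, at pH 7.4, mixed with serial 1:10 peptide dilutions (Tris/DMSO), split, and incubated 1 h at 37 and 0 °C.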
The IC50 is the midpoint of a concentration-inhibition curve. A higher IC50 goes with lower potency. For `CC(=O)N[C@@H](Cc1cnc[nH]1)C(=O)N1CCC[C@H]1C(=O)N[C@@H](Cc1ccccc1)C(=O)N[C@@H](Cc1cnc[nH]1)C(=O)N[C@@H](CC(C)C)[C@@H](O)CC(=O)N[C@@H](CC(C)C)C(=O)N[C@@H](Cc1ccccc1)C(N)=O`, the IC50 was determined as 0.21 µM.

The compound `CC(=O)N[C@@H](Cc1c[nH]cn1)C(=O)N1CCC[C@H]1C(=O)N[C@H](CC(C)C)C(=O)N[C@@H](Cc1c[nH]cn1)C(=O)N[C@@H](CC(C)C)[C@@H](O)CC(=O)N[C@@H](CC(C)C)C(=O)N[C@@H](Cc1ccccc1)C(N)=O` yielded an IC50 of approximately 1000 µM.

`CC(=O)N[C@@H](Cc1c[nH]cn1)C(=O)N1CCC[C@H]1C(=O)N[C@@H](Cc1ccccc1)C(=O)N[C@H](C(=O)N[C@@H](CC(C)C)[C@@H](O)CC(=O)N[C@@H](CC(C)C)C(=O)N[C@@H](Cc1ccccc1)C(N)=O)C(C)C` returned a half-inhibitory concentration (IC50) of 0.03 µM. This lies in the double-digit nanomolar range.

Take `CC(=O)N[C@@H](Cc1cnc[nH]1)C(=O)N1CCC[C@H]1C(=O)N[C@@H](Cc1ccccc1)C(=O)N[C@@H](Cc1cnc[nH]1)C(=O)N[C@@H](CC1CCCCC1)[C@@H](O)CC(=O)N[C@@H](CC(C)C)C(=O)N[C@@H](Cc1ccccc1)C(N)=O`: half-maximal inhibition (IC50) was put at 0.05 µM.

In turn, `CC(=O)N[C@@H](Cc1cnc[nH]1)C(=O)N1CCC[C@H]1C(=O)N[C@@H](Cc1ccccc1)C(=O)N[C@@H](CC(C)C)C(=O)N[C@@H](CC(C)C)[C@@H](O)CC(=O)N[C@@H](CC(C)C)C(=O)N[C@@H](Cc1ccccc1)C(N)=O` gave a half-inhibitory concentration (IC50) of 0.31 µM. Compared with the last compound, the IC50 is about 6.2-fold higher.

The compound `CC(=O)N[C@@H](Cc1c[nH]cn1)C(=O)N1CCC[C@H]1C(=O)N[C@@H](Cc1ccccc1)C(=O)N[C@H](CC(C)C)C(=O)N[C@@H](CC(C)C)[C@@H](O)CC(=O)N[C@@H](CC(C)C)C(=O)N[C@@H](Cc1ccccc1)C(N)=O` showed an IC50 of approximately 1000 µM.

For `CC(=O)N[C@@H](Cc1cnc[nH]1)C(=O)N1CCC[C@H]1C(=O)N[C@@H](Cc1ccccc1)C(=O)N[C@H](C(=O)N[C@@H](CC1CCCCC1)[C@@H](O)CC(=O)N[C@@H](CC(C)C)C(=O)N[C@@H](Cc1ccccc1)C(N)=O)C(C)C`, inhibition was half-maximal at 0.033 µM (IC50).

Turning to `CC(=O)N[C@@H](Cc1c[nH]cn1)C(=O)N1CCC[C@H]1C(=O)N[C@@H](CC(C)C)C(=O)N[C@@H](Cc1c[nH]cn1)C(=O)N[C@@H](CC(C)C)[C@@H](O)CC(=O)N[C@@H](CC(C)C)C(=O)N[C@@H](Cc1ccccc1)C(N)=O`, the half-maximal inhibitory concentration (IC50) is 9.1 µM.

`CC(=O)N[C@@H](Cc1c[nH]cn1)C(=O)N1CCC[C@@H]1C(=O)N[C@H](C)C(=O)N[C@@H](Cc1c[nH]cn1)C(=O)N[C@@H](CC(C)C)[C@@H](O)CC(=O)N[C@@H](CC(C)C)C(=O)N[C@@H](Cc1ccccc1)C(N)=O` showed an IC50 of approximately 1000 µM.

`CC(=O)N[C@@H](Cc1c[nH]cn1)C(=O)N1CCC[C@@H]1C(=O)N[C@@H](Cc1ccccc1)C(=O)N[C@H](C)C(=O)N[C@@H](CC(C)C)[C@@H](O)CC(=O)N[C@@H](CC(C)C)C(=O)N[C@@H](Cc1ccccc1)C(N)=O`: the concentration for half-maximal inhibition (IC50) is approximately 1000 µM.

As for `CC(=O)N[C@@H](Cc1ccccc1)C(=O)N1CCC[C@H]1C(=O)N[C@@H](Cc1ccccc1)C(=O)N[C@H](C(=O)N[C@@H](CC(C)C)[C@@H](O)CC(=O)N[C@@H](CC(C)C)C(=O)N[C@@H](Cc1ccccc1)C(N)=O)C(C)C` (Ac-FPFV[Sta]LF-NH2), the IC50 was 0.042 µM. In other words, the double-digit nanomolar range.

Regarding `CC(=O)N[C@@H](Cc1cnc[nH]1)C(=O)N1CCC[C@H]1C(=O)N[C@@H](Cc1ccccc1)C(=O)N[C@@H](Cc1cnc[nH]1)C(=O)N[C@@H](Cc1ccccc1)[C@@H](O)CC(=O)N[C@@H](CC(C)C)C(=O)N[C@@H](Cc1ccccc1)C(N)=O` (Ac-HPFH[Ahppa(3S,4S)]LF-NH2), half-maximal inhibition (IC50) was put at 0.15 µM. This IC50 lies about 3.6-fold higher than the previous one.

Consider `CC(=O)N[C@@H](Cc1cnc[nH]1)C(=O)N1CCC[C@H]1C(=O)N[C@@H](Cc1ccccc1)C(=O)N[C@@H](Cc1cnc[nH]1)C(=O)N[C@@H](CC(C)C)[C@@H](O)CC(=O)N[C@@H](CC(C)C)C(=O)N[C@H](C(N)=O)C(C)C` (Ac-HPFH[Sta]LV-NH2), for which the midpoint of inhibition, the IC50, lay at 0.27 µM.

Take `CC(=O)N[C@@H](Cc1c[nH]cn1)C(=O)N1CCC[C@H]1C(=O)N[C@@H](Cc1ccccc1)C(=O)N[C@@H](Cc1c[nH]cn1)C(=O)N[C@@H](CC(C)C)[C@@H](O)CC(=O)N[C@@H](CC(C)C)C(=O)N[C@@H](CC1CCCCC1)C(N)=O` (Ac-HPFH[Sta]L[Cha]-NH2): the IC50 was determined as 0.16 µM.

On to `CC(=O)N[C@@H](Cc1c[nH]cn1)C(=O)N1CCC[C@H]1C(=O)N[C@@H](Cc1ccccc1)C(=O)N[C@@H](Cc1c[nH]cn1)C(=O)N[C@@H](CC(C)C)[C@@H](O)CC(=O)N[C@H](C(=O)N[C@@H](Cc1ccccc1)C(N)=O)C(C)C` (Ac-HPFH[Sta]VF-NH2), for which half-maximal inhibition (IC50) required 2.8 µM.

On to `CC(=O)N[C@@H](Cc1c[nH]cn1)C(=O)N1CCC[C@H]1C(=O)N[C@@H](Cc1ccccc1)C(=O)N[C@@H](Cc1c[nH]cn1)C(=O)N[C@@H](CC(C)C)[C@@H](O)CC(=O)N[C@@H](CC1CCCCC1)C(=O)N[C@@H](Cc1ccccc1)C(N)=O` (Ac-HPFH[Sta][Cha]F-NH2), for which the IC50 is 2.7 µM. This IC50 and that of the compound before are within 1.5-fold of each other.

The compound `CC(=O)N[C@@H](Cc1cnc[nH]1)C(=O)N1CCC[C@H]1C(=O)N[C@@H](Cc1ccccc1)C(=O)N[C@@H](Cc1cnc[nH]1)C(=O)N[C@@H](CC(C)C)[C@@H](O)CC(=O)N[C@H](C(=O)N[C@@H](Cc1ccccc1)C(N)=O)C(C)(C)C` (Ac-HPFH[Sta][Tle]F-NH2) came in with an IC50 of 1.9 µM.

`CC[C@H](C)[C@H](NC(=O)[C@H](Cc1ccccc1)NC(=O)[C@@H]1CCCN1C(=O)[C@H](Cc1cnc[nH]1)NC(C)=O)C(=O)N[C@@H](Cc1ccccc1)[C@@H](O)CC(=O)N[C@@H](CC(C)C)C(=O)N[C@@H](Cc1ccccc1)C(N)=O` (Ac-HPFI[Ahppa(3S,4S)]LF-NH2) had an IC50 of 1.27 µM.

As for `CC(=O)N[C@@H](Cc1cnc[nH]1)C(=O)N1CCC[C@H]1C(=O)N[C@@H](Cc1ccccc1)C(=O)N[C@H](C(=O)N[C@@H](CC(C)C)[C@@H](O)CC(=O)N[C@@H](CC(C)C)C(=O)N[C@@H](Cc1ccccc1)C(N)=O)C1CCCCC1` (Ac-HPF[Chg][Sta]LF-NH2), the midpoint of inhibition, the IC50, lay at 2.5 µM.

The compound `CC(=O)N[C@@H](Cc1c[nH]cn1)C(=O)N1CCC[C@H]1C(=O)N[C@@H](Cc1ccccc1)C(=O)N[C@H](C(=O)N[C@@H](CC(C)C)[C@@H](O)CC(=O)N[C@@H](CC(C)C)C(=O)N[C@@H](Cc1ccccc1)C(N)=O)C(C)(C)C` (Ac-HPF[Tle][Sta]LF-NH2) had an IC50 of 0.4 µM. This IC50 is about 6.2-fold lower than that of the compound before.

The compound `CC(=O)N[C@@H](Cc1cnc[nH]1)C(=O)N1CCC[C@H]1C(=O)N[C@@H](Cc1c[nH]c2ccccc12)C(=O)N[C@@H](Cc1cnc[nH]1)C(=O)N[C@@H](CC(C)C)[C@@H](O)CC(=O)N[C@@H](CC(C)C)C(=O)N[C@@H](Cc1ccccc1)C(N)=O` (Ac-HPWH[Sta]LF-NH2) showed a half-inhibitory concentration (IC50) of 0.24 µM.

As for `CC(=O)N[C@@H](Cc1c[nH]cn1)C(=O)N1CCC[C@H]1C(=O)N[C@@H](Cc1cccc2ccccc12)C(=O)N[C@@H](Cc1c[nH]cn1)C(=O)N[C@@H](CC(C)C)[C@@H](O)CC(=O)N[C@@H](CC(C)C)C(=O)N[C@@H](Cc1ccccc1)C(N)=O` (Ac-HP[1Nal]H[Sta]LF-NH2), the half-inhibitory concentration (IC50) turned out to be 0.22 µM.

As for `CC(=O)N[C@@H](Cc1cnc[nH]1)C(=O)N1CCC[C@H]1C(=O)N[C@@H](CC1CCCCC1)C(=O)N[C@@H](Cc1cnc[nH]1)C(=O)N[C@@H](CC(C)C)[C@@H](O)CC(=O)N[C@@H](CC(C)C)C(=O)N[C@@H](Cc1ccccc1)C(N)=O` (Ac-HP[Cha]H[Sta]LF-NH2), the IC50 is 0.65 µM.
